Compounds with a hit are over-represented: about 2.3% of the library has one in this group of screens.
UBC13 inh – blocks human UBC13 polyubiquitin chain formation; AID 485273; P61088; 0.47% of 330,000 active; TR-FRET; inhibition, % at 20 µM; in the data active = inhibition above about 45%, passing the limit was not always enough
Target sequence (P61088 whole entry, looked up): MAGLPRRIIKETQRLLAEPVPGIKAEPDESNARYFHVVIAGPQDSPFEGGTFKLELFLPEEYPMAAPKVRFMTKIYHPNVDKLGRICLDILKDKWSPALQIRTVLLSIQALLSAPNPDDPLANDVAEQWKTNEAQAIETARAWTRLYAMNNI
PREPL inhibitor – human PREPL enzyme inhibition | Q4J6C6 | recombinant PREPL, fluorescence polarization activity-based probe | inhibition, % at 5.96 µM | 0.68% of 320,000 active | AID 2751;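 note: 0% = enzyme with DMSO and 100% = wells lacking enzyme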
PP5 primary – inhibitors of human protein phosphatase 5 (PP5). purified PP5c, OMFP substrate fluorescence. P53041. inhibition, % at 6.7 µM. 0.18% of 320,000 active;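 active = inhibition above the campaign's mean inhibition across all tested compounds plus 3 SD, cut at about 9.5% in these data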;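 note: 0% = DMSO only and 100% = 100 µM cantharidin control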
UCH37 inh – blocks the human deubiquitinase UCH37 | Q9Y5K5 | purified proteasome/UCH37, Ub-AMC cleavage fluorescence | inhibition, % (no concentration beside the values) | 0.33% of 330,000 active | AID 588478;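 active = mean inhibition over replicate wells above about 20%, limit read from the data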;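 note: 0% = compound-free wells with enzyme and 100% = wells lacking proteasome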
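Test system – human UCH37 enzyme supplied as purified proteasome complex · Incubation – 30 min preincubation with enzyme, 25 min cleavage at room temperature · Detection – AMC fluorescence from Ub-AMC cleavage, excitation 355 nm, emission 460 nm · Benchmarks – no-proteasome wells (full inhibition) and compound-free wells (no inhibition)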
PP1 inh – counter-screen for PP5 inhibitors: inhibitors of human PP1-alpha | inhibition, % at 6.7 µM | P62136 | 0.9% of 320,000 active | purified PP1alpha, OMFP fluorescence;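 active = inhibition above the mean inhibition of all tested compounds plus 3 SD, computed separately for each screening campaign, cut at about 15% in these data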
Target sequence (P62136 whole entry, looked up): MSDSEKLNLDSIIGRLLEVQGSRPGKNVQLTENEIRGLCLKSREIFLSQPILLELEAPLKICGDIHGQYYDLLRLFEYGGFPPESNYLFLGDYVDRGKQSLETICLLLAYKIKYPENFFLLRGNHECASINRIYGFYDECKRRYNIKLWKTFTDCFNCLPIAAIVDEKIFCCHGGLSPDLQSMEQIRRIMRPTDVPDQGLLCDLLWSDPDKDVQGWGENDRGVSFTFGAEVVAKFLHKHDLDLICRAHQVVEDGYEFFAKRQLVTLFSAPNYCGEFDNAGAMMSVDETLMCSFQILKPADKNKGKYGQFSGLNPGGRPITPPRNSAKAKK
Fh CTSL1 inh – cathepsin L1 inhibition, PFM18AAP counter-screen; recombinant F. hepatica cathepsin L1, Z-Leu-Arg-MCA fluorescence; 0.49% of 300,000 active; inhibition, % at 5.96 µM;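 active = inhibition above the mean of all tested compounds plus 3 SD, set per screening campaign, cut at about 17% in these data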;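 note: 0% = plate median of test compound wells and 100% = 1 µM Z-Phe-Ala-diazomethylketone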
PREPL confirm – confirmation of human PREPL enzyme inhibitors; AID 2803; recombinant PREPL, fluorescence polarization activity probe; inhibition, % at 5.96 µM; shares compounds with PREPL inhibitor; 67% of 2,000 active;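 note: 0% = protein with DMSO and 100% = wells lacking protein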
* = called active by the depositor; i = inactive; / = not tested or not shown. Cut-off read from the data, not from the text of the source, unless noted: active = inhibition above about 43%; inactive = the rest.

SMILES	UBC13 inh	PREPL inhibitor	PP5 primary	UCH37 inh	PP1 inh	Fh CTSL1 inh	PREPL confirm
NC(=NOC(=O)CCCOc1ccccc1)c1cccc([N+](=O)[O-])c1	/	/	/	1.0	/	/	/
O=C(COC(=O)c1cccc(S(=O)(=O)N2CCOCC2)c1)Nc1ccc2c(c1)OCO2	6.0	1.2	-1.6	0.4	-5.4	-14.3	/
O=C(c1ccc(-c2ccc([N+](=O)[O-])cc2)o1)N1CCCCC1	-5.9	7.3	2.1	11.6	-3.1	0.8	/
CC(=NNC(=O)CNC(=O)c1cccnc1)c1ccccc1	/	/	/	1.9	/	/	/
Cc1ccccc1OCc1nnc(SCC(=O)Nc2ccc(N3CCOCC3)c(Cl)c2)n1C	-0.5	50.9*	1.2	3.7	-0.7	1.3	57.7*
c1ccc(-c2nc3ccccn3c2NC2CCCC2)nc1	6.1	62.8*	0.0	2.1	12.5	2.2	64.9*
O=C(Nc1ccc2c(c1)CCC2)C1CCN(c2c3c(nc4ncnn24)CCC3)CC1	6.7	45.6*	1.2	0.0	0.6	-0.9	42.9
O=[N+]([O-])c1ccc(C(O)CN=Cc2ccc(O)cc2O)cc1 (stereo not drawn)	-0.9	48.5*	1.2	7.7	0.1	-4.8	10.8
Cc1ccc2c(c1)c1c(n2CC(O)CN2CCCCCC2)CCCC1 (stereo not drawn)	11.4	44.7*	1.6	3.2	2.1	0.3	42.0
Cc1sc2nc(CSC(C)C(=O)N(C)CC(=O)Nc3ccccc3C(F)(F)F)[nH]c(=O)c2c1C (stereo not drawn)	-2.3	5.7	-1.8	1.3	0.2	-2.7	/
O=C(NN=Cc1cc(Br)ccc1OC(=O)c1ccc(Br)cc1)c1ccncc1	/	/	/	4.0	/	/	/
Cc1ccc(S(=O)(=O)Nc2ccc3c(c2)C(=O)N([C@H](C)CO)C[C@H](C)[C@@H](CN(C)C(=O)Nc2ccc(C(F)(F)F)cc2)O3)cc1	3.5	45.4*	/	3.7	/	/	39.5
Cc1ccc(C2(C)NC(=O)N(CC(=O)N(c3ccccc3)C3CCS(=O)(=O)C3)C2=O)cc1 (stereo not drawn)	5.0	51.0*	/	4.2	/	/	41.9
CSc1ccc(-c2nc3cnccn3c2Nc2ccc3c(c2)OCO3)cc1	-9.7	50.4*	2.8	-95.0	11.9	9.3	47.5*
CCN1CCCC1CNC(=O)c1ccc2c(c1)NC(=O)/C(=C\c1ccc(OC)c(OC)c1)S2 (stereo not drawn)	23.3	55.5*	2.3	9.5	2.2	2.1	61.1*
COc1ccc(C2=Nn3c(nnc3-c3ccccc3F)SC2)cc1OCC1CC1	27.4	55.6*	/	1.0	/	/	-8.7
CCn1c2ccccc2c2cc(CNCc3ccc(OC)cc3OC)ccc21	33.8	49.4*	-1.8	1.3	4.5	1.6	50.9*
CCNC(=S)NN=Cc1sccc1C	/	/	/	7.9	/	/	/
COc1ccc(-c2oc3cc(OC(C)=O)cc(OC(C)=O)c3c(=O)c2OC)cc1	/	/	/	-23.2	/	/	/
Cc1cc(N2CCOCC2)nc2ccc(NC(=O)CCC(=O)N3CCN(c4ccccc4)CC3)cc12	-5.6	19.1	0.6	-159.6	-0.2	1.2	/
COCCN1CCCC(CNCc2cn(C)nc2-c2ccc(Oc3ccccc3)cc2)C1 (stereo not drawn)	17.8	43.3*	2.1	3.0	-4.6	6.5	32.4
CC1CCN(Cc2c(O)ccc3c(=O)c(-c4nc5ccccc5s4)c(N)oc23)CC1	-18.6	44.5*	-0.2	-70.3	2.9	7.0	38.8
COc1ccc(NC(=O)CSc2nc3c(c(-c4cccs4)c2C#N)CN(C)CC3)cc1OC	-16.6	44.5*	3.5	5.6	4.3	3.7	17.1
CC(C)(C)NC(=S)Nc1ccc(Nc2ccccc2)cc1	5.5	59.1*	8.4	5.9	-3.8	1.4	10.0
CSc1nncn1N=Cc1cc(Cl)ccc1F	/	/	/	0.3	/	/	/
C[C@H](CO)N1C[C@H](C)[C@@H](CN(C)C(=O)Nc2ccc(C(F)(F)F)cc2)Oc2ccc(NS(=O)(=O)c3cn(C)cn3)cc2C1=O	8.2	47.2*	/	1.4	/	/	38.3
C[n+]1c(-c2ccccc2)sc([S-])c1-c1ccccc1	0.8	57.0*	3.1	4.3	-4.8	-6.6	68.7*
NC1=NC[C@H](Cc2ccc(O)cc2)N1CC1CCCCC1	14.1	4.9	-1.0	0.9	2.6	2.1	/
Cc1ccc(OCC(=O)Nc2ccc(N3CCOCC3)cc2)cc1	2.9	44.9*	-0.5	1.6	-1.8	-0.3	31.2

Source: PubChem BioAssay
